Data published in ChEMBL document CHEMBL4715923, “Investigation on the Anticancer Activity of Symmetric and Unsymmetric Cyclic Sulfamides” (ACS Med Chem Lett, 2021).
The source made the active and inactive calls. The rule behind the calls is not given here.

Tests used:
A549 [1] = experiment: Induction of apoptosis in human A549 cells assessed as effect on caspase activation; format: functional, cell-based
SF-295 = experiment: Cytotoxicity against human SF-295 cells assessed as reduction in cell growth incubated for 48 hrs by SRB assay; format: functional, cell-based
In short: (§1)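 Cells kept in RPMI 1640 with 5% FBS and 2 mM L-glutamine at 37 °C in 5% CO2, periodically tested for Mycoplasma. After plating, cells were held 1 day without drug, and time-zero plates were read. Compounds in DMSO were added at 10^-4 to 10^-8 M (five 10-fold steps), with DMSO-only controls, for 48 h. Cells were then TCA-fixed and stained with sulforhodamine B, and absorbance was read. GI50 was derived from time-zero, control and treated absorbances; LC50 is the mean of two independent experiments.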

HCT-116 = experiment: Cytotoxicity against human HCT-116 cells assessed as reduction in cell growth incubated for 48 hrs by SRB assay; format: functional, cell-based; in short: as §1
A549 [2] = experiment: Inhibition of colony formation in human A549 cells grown under anchorage-independent soft-agar condition incubated for 9 days and subsequent media replenishment for every 3 days by crystal violet staining based light microscopy assay; conditions: dose 10-50 µM, time 9.0 day
A549 [3] = experiment: Inhibition of cell migration in human A549 cells incubated for 24 hrs by phase contrast microscopy based relative wound healing/cell migration assay to control; format: functional; conditions: dose 0-50 µM
In short: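 Scratches were made in A549 monolayers. Cells were then grown in medium containing compound (0–50 μM) or DMSO vehicle, and wound closure was imaged by phase-contrast microscopy.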

OVCAR-4 = experiment: Cytotoxicity against human OVCAR-4 cells assessed as reduction in cell growth incubated for 48 hrs by SRB assay; format: functional, cell-based; in short: as §1
A549 [4] = experiment: Induction of cell cycle arrest in human A549 cells assessed as increase in subG1 phase accumulation incubated for 48 hrs by PI based flow cytometry; format: functional
In short: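 A549 cells were exposed for 48 h, stained with propidium iodide and analysed by flow cytometry for cell cycle distribution and the sub-G1 (dead cell) fraction.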

A549 [5] = experiment: Cytotoxicity against human A549 cells assessed as loss of cell morphological changes at 1 uM; format: functional, cell-based
In short: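 A549 cells grown overnight were exposed to 1 μM compound or DMSO vehicle, and changes in cell morphology were recorded.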

PC-3 = experiment: Cytotoxicity against human PC-3 cells assessed as reduction in cell growth incubated for 48 hrs by SRB assay; format: functional, cell-based; in short: as §1
A549 [6] = experiment: Induction of cellular senescence in human A549 cells assessed as increase in SA-beta-Gal accumulation in cells at 10 to 50 uM incubated for overnight by microscopic analysis; format: functional, cell-based; conditions: dose 10-50 µM
A549 [7] = experiment: Cytotoxicity against human A549 cells assessed as reduction in cell growth at 10 uM incubated for 36 hrs by MTT assay relative to control; format: functional
In short: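 A549 cells were treated with 10 μM compound or DMSO vehicle, and growth inhibition was followed over time, with a 36 h time point.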

MDA-MB-468 = experiment: Cytotoxicity against human MDA-MB-468 cells assessed as reduction in cell growth incubated for 48 hrs by SRB assay; format: functional, cell-based; in short: as §1
Coagulation factor X = Coagulation factor X (Homo sapiens, UniProt P00742); experiment: Inhibition of human factor Xa using […] as substrate by chromogenic assay
RPMI-8226 = experiment: Cytotoxicity against human RPMI-8226 cells assessed as reduction in cell growth incubated for 48 hrs by SRB assay; format: functional, cell-based; in short: as §1
[8] = system: Panel NCI-60 (60 carcinoma cell lines); experiment: Cytotoxicity against human Panel NCI-60 (60 carcinoma cell lines) assessed as reduction in cell growth incubated for 48 hrs by SRB assay; format: functional, cell-based; in short: as §1

Coagulation factor X, sequence (P00742 41-179 limits assumed): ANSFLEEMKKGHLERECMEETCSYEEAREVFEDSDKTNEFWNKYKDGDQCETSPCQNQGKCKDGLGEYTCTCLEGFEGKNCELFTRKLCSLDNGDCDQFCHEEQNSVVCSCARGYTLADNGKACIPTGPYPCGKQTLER
Coagulation factor X, sequence (P00742 235-488 limits assumed): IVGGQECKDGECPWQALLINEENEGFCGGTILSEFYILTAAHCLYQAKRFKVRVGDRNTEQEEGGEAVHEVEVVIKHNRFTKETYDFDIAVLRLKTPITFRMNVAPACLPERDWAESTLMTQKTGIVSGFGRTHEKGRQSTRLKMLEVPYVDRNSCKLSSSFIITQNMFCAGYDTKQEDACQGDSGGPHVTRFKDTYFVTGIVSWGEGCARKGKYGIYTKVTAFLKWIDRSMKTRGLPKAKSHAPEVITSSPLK

O=S1(=O)N(Cc2ccccc2)[C@@H](Cc2ccccc2)C=C[C@H](Cc2ccccc2)N1Cc1ccccc1
Activity (A549 [1]): inactive
inhibition (SF-295): Active
inhibition (HCT-116): Active
inhibition (A549 [2]): Dose-dependent effect
inhibition (INH) (A549 [3]): 50%
inhibition (OVCAR-4): Active
Activity (A549 [4]): Active
Activity (A549 [5]): Active
inhibition (PC-3): Active
Activity (A549 [6]): Active
inhibition at 10 µM (A549 [7]): 50%
inhibition (MDA-MB-468): Active

CC(=N)N1CCC(Oc2ccc3c(c2)C(=O)NS(=O)(=O)N3Cc2ccc3ccc(C(=N)N)cc3c2)CC1
IC50 (Coagulation factor X): 0.4 nM

O=S1(=O)N(Cc2ccccc2)[C@@H](Cc2ccccc2)[C@@H]2O[C@@H]2[C@H](Cc2ccccc2)N1Cc1ccccc1
inhibition (RPMI-8226): Active
inhibition [8]: Active

O=S1(=O)N(Cc2ccccc2)[C@H](Cc2ccccc2)[C@H](O)[C@H](O)[C@@H](Cc2ccccc2)N1Cc1ccccc1
inhibition (RPMI-8226): Active
inhibition [8]: Active

O=S1(=O)N(Cc2ccccc2)[C@@H](Cc2ccccc2)[C@H](O)[C@H](O)[C@H](Cc2ccccc2)N1Cc1ccccc1
inhibition (RPMI-8226): Active
inhibition [8]: Active
